Assay outcomes (PubChem BioAssay)
This is a sample that favours compounds with a hit; in the whole collection about 2.1% have one here.
CAL PDZ FP-1 – inhibitors of human CAL PDZ peptide binding; Q9HD26; purified CAL PDZ, TMR-peptide fluorescence polarization, 1 h; inhibition, % at 20 µM; 330,000 compounds, 0.02% hits; AID 504414;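 active = highest replicate inhibition of at least 40%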;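 also: plate controls were DMSO neutral control wells for no effect and unlabeled competitor peptide control wells for full effect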
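Test system: tagged CAL PDZ domain / Buffer or medium: sodium phosphate/NaCl buffer pH 7.4 with TCEP, IgG, Thesit / Reagent: TMR-labelled reporter peptide T*-PRC34 bound in PDZ groove / Compound dosing: single point, 20 µM / Schedule: 1 h incubation at room temperature before polarization reading / Technique: fluorescence polarization (mP) / Benchmarks: unlabelled peptide, DMSO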
SR-BI DiI-HDL act – SR-BI HDL lipid transfer activation; activation, % at 12.5 µM; 320,000 compounds, 0.096% hits; CHO ldlA[mSR-BI] cells, DiI-HDL uptake fluorescence, 3 h; 100 = double the neutral-control signal; AID 504775;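 active = mean replicate activation of at least 60% and every replicate at or above 60%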;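 also: 0% = median plate neutral-control signal and 100% = twice that signal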
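Test system: SR-BI-overexpressing, LDLR-lacking CHO cells; Also added: labelled HDL, 10 µg/mL; Measured by: bottom-read cell fluorescence after medium removal, ex 550/em 595 nm; Timing: 3 h uptake period with compound, 37 °C; Buffer or medium: F12, 0.5% BSA, 25 mM HEPES; Doses: single compound concentration, delivered by pin transfer.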
ARNT-TACC3 inh – disruptors of human ARNT/TACC3 interaction; Q9Y6A5; AlphaScreen His-ARNT PAS-B/GST-TACC3 binding, luminescence; TACC3 fragment carries E629A point mutation; inhibition, % at 9.99 µM; 390,000 compounds, 0.66% hits;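 active = mean inhibition of replicates at least 50% and at least half of replicates each reaching 50%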;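 also: 0% = complete ARNT plus TACC3 wells and 100% = ARNT alone without TACC3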
SR-BI DiI inh – blocks mouse SR-BI lipid uptake from DiI-HDL | ldlA[mSR-BI] CHO cells, DiI-HDL uptake fluorescence, 3 h | inhibition, % at 12.5 µM | 320,000 compounds, 0.96% hits | Q61009;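 active = mean replicate inhibition of at least 70% and a set share of replicates each scoring 70 or more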;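 also: 0% = median of neutral control wells and 100% = median of positive control wells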
Target sequence (Q61009 whole entry, looked up): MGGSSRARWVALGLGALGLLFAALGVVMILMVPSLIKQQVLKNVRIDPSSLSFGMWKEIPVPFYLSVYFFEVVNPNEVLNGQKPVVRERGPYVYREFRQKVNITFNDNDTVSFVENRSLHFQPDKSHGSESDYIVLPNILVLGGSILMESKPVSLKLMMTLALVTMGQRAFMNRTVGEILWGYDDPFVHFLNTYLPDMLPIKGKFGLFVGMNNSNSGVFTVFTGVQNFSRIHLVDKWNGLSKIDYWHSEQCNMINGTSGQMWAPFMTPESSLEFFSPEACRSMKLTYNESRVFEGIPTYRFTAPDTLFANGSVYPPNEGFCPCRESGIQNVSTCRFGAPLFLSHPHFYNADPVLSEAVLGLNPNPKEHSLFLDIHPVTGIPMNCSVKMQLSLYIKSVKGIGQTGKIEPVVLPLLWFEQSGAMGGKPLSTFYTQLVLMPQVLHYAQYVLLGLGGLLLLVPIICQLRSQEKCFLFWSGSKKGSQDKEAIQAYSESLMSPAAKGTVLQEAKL
miR122 inh – miR-122 inhibition in Huh7 cells; 340,000 compounds, 0.3% hits; activation (reporter increase), % at 12.5 µM; Huh7 miR-122 Renilla luciferase sensor, 48 h; neutral wells = 0, positive control = 100;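 active = mean replicate activation score at least 90 and every replicate individually at or above 90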;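 also: higher luciferase means less miR-122 activity so hits act as miR-122 inhibitors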
CAL PDZ FP-2 – inhibitors of human CAL PDZ peptide binding. AID 602252. purified CAL PDZ, TMR-peptide fluorescence polarization, 1 h. 300,000 compounds, 0.92% hits. inhibition, % at 24.9 µM. Q9HD26;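 active = mean inhibition of at least 30% with at least half of replicates also reaching 30%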;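 also: 0% = DMSO neutral control and 100% = excess unlabeled competitor peptide PRC23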
An asterisk follows results filed as active; nt = no result shown; [ ] = dose if it differs, or a comment.

SMILES	CAL PDZ FP-1	SR-BI DiI-HDL act	ARNT-TACC3 inh	SR-BI DiI inh	miR122 inh	CAL PDZ FP-2
O=C(Nc1nc2c(s1)CCc1ccccc1-2)c1ccco1	-2	-50	nt	50	98*	3
CC(=O)c1cccc(Nc2nc(-c3sc(C)nc3C)cs2)c1	0	-71	-3	71*	-12	11
O=C1CN(O)C=C2N=c3ccccc3=C2N1c1ccc([N+](=O)[O-])cc1	-1	2	1	5	nt	77*
O=C(N[C@@H]1CC[C@@H](CCNC(=O)C2CCCC2)O[C@H]1CO)c1ccncc1	nt	nt	-3	nt	1[16.7 µM]	nt
C[C@@H]1CN([C@H](C)CO)C(=O)c2cc(-c3cccc(C#N)c3)cnc2O[C@H]1CN(C)Cc1ccncc1	nt	nt	0	nt	-1[16.7 µM]	nt
COC(=O)c1ccccc1S(=O)(=O)Oc1ccc(-c2ccc(C(=O)O)cc2)cc1	-1	nt	-6	nt	3	-2
NC(=S)NN=Cc1nccc2ccccc12	1	-27	77*	27	-7	2
CN(C)S(=O)(=O)c1cccc(C(=O)Nc2cc(Cl)cc(Cl)c2)c1	-3	-73	-20	73*	29	-5
CC(=O)N1[C@@H](CO)[C@@H](c2ccc(C3=CCCC3)cc2)[C@@H]1CNC(=O)CN(C)C	nt	nt	-2	nt	7[16.7 µM]	nt
C[C@H]1CN([C@@H](C)CO)C(=O)CCCn2nncc2CO[C@@H]1CN(C)S(=O)(=O)c1ccccc1F	nt	nt	1	nt	3[16.7 µM]	nt
Cc1ccc(C)c(OCC(=O)NNC(=O)c2ccc(NC(=O)C3CC3)cc2)c1	-3	-74	0	74*	nt	-1
CNC(=O)NC(=O)C(C)OC(=O)c1ccc(Cl)c(S(=O)(=O)Nc2ccc(F)cc2)c1 (stereo not drawn)	0	6	21	-6	215*	-3
COc1ccc(Cl)cc1S(=O)(=O)NCc1cccnc1	1	-13	-11	13	120*	-1
COCn1c(-c2ccc(OC)cc2)nc2ccccc21	nt	-11	1	11	-9	107*
Cc1ccc(C)c(NC(=O)/C(C#N)=C/c2cn(CC(=O)NCc3ccco3)c3ccccc23)c1	-1	-17	0	17	nt	44*
Cc1cc(NC(=O)/C=C/c2ccccc2Cl)n(-c2nc3ccccc3[nH]2)n1	-2	-96	-16	96*	nt	2
O=C(CCCC(=O)NN=Cc1ccccc1Cl)NN=Cc1ccccc1Cl	-2	-7	4	7	nt	-4
Cn1cnnc1SCC(=O)Nc1ccc(OCc2ccccc2)cc1	-1	-13	0	13	nt	41*
C[C@@H]1CCCCO[C@H](CN(C)C(=O)Cc2ccccc2)[C@H](C)CN([C@H](C)CO)C(=O)c2cc(NS(=O)(=O)c3ccccc3)ccc2O1	nt	nt	2	nt	12[16.7 µM]	nt
COc1ccc(S(=O)(=O)Nc2cccc3ccc(O)cc23)cc1	0	-10	-5	10	nt	nt
CCC(=O)N(C)C[C@H]1Oc2cc(-c3cccc(F)c3)ccc2S(=O)(=O)N([C@@H](C)CO)C[C@@H]1C	nt	nt	4	nt	12[16.7 µM]	nt
O=C(CSc1nc2ccccc2c(=O)n1CC1CCCO1)NCC1CCCO1 (stereo not drawn)	-1	-5	-7	5	-1	-6
Oc1ccc(/C=C/c2ccc3ccccc3n2)cc1	0	-24	-12	24	-6	69*
CNc1nc(N/N=C/c2cc([N+](=O)[O-])ccc2F)nc(Nc2ccccc2)n1	0	-75	-2	75*	-2	-1
COc1ccc(NC(=O)N(C)C[C@H]2Oc3ncc(-c4cccnc4)cc3C(=O)N([C@H](C)CO)C[C@@H]2C)cc1	nt	nt	-7	nt	-8[16.7 µM]	nt
SMILES	CAL PDZ FP-1	SR-BI DiI-HDL act	ARNT-TACC3 inh	SR-BI DiI inh	miR122 inh	CAL PDZ FP-2
C=CCN1CCCc2c(-c3ccc(OCCO)cc3)noc2-c2cc(OC)c(OC)cc2CC1	nt	nt	-10	nt	nt	nt
CC(=O)Nc1ccc(NC(=O)C(C)OC(=O)c2cc(S(=O)(=O)N3CCOCC3)ccc2Cl)cc1 (stereo not drawn)	-3	-41	-12	41	-11	-5
COc1ccc(S(=O)(=O)Nc2cccc(C)c2C)c2cccnc12	-2	nt	-2	nt	nt	-3
COc1ccc([N+](=O)[O-])cc1NC(=O)c1ccccc1SC	3	-77	-3	77*	1	0
CC(C)(C)NC(=O)CCN(/N=C/c1ccc([N+](=O)[O-])o1)C1=NS(=O)(=O)c2ccccc21	1	25	79*	-25	-1	1
O=C1CCCCC(=O)N(c2ccccc2)c2ccccc21	-2	-4	32	4	-4	nt
COc1ccc(-c2nn(-c3ccccc3)cc2/C=C/C(=O)OCC(=O)Nc2cccc(C#N)c2)cc1	-2	-25	-4	25	0	-2
COc1ccc(OC)c(NC(=O)c2cc(-c3cc(C)cc(C)c3O)n[nH]2)c1	0	-77	-3	77*	8	9
NC1=C(Br)C(=O)c2ncccc2C1=O	0	5	64*	-5	10	-6
C[C@@H]1CN([C@@H](C)CO)C(=O)c2cccc(NS(=O)(=O)c3cccs3)c2O[C@H]1CN(C)C(=O)Nc1ccccc1	nt	nt	nt	nt	0[16.7 µM]	nt
C[C@@H]1CN([C@H](C)CO)S(=O)(=O)c2ccc(C#Cc3cccnc3)cc2O[C@H]1CN(C)C(=O)CN(C)C	nt	nt	-3	nt	-4[16.7 µM]	nt
O=C(CCc1ccccc1)Nc1nncs1	nt	9	-6	-9	-1	-4
O=C(NN=Cc1ccccc1O)C1CC1	-1	6	39*	-6	nt	-2
O=C(Nc1ccc(-c2ccccc2)cc1)c1ccc2c(c1)S(=O)(=O)c1ccccc1C2=O	0	-84	nt	84*	nt	1
COc1ccc(C(=O)NNC(=O)c2cc3ccccc3cc2O)cc1	-1	-115	3	115*	-6	nt
Cc1ccc(S(=O)(=O)Nc2ccc3c(c2)C(=O)N([C@H](C)CO)C[C@H](C)[C@@H](CN(C)Cc2ccccc2)OCCCC[C@@H](C)O3)cc1	nt	nt	3	nt	-1[16.7 µM]	nt
CCCC(O)(CCN1CCOCC1)c1ccc(Cl)cc1 (stereo not drawn)	19	27	-15	-27	-17	41*
CON=C(C(=O)NC1C(=O)N2C(C(=O)O)=C(CSc3nc(=O)c(=O)[nH]n3C)CSC12)c1csc(N)n1 (stereo not drawn)	-1	5	12	-5	4	-4
O=C(COC(=O)c1ccc2ncsc2c1)NCc1ccc(F)cc1	0	-5	-12	5	nt	54*
N=c1c2ccccc2nnn1-c1ccccc1[N+](=O)[O-]	-1	1	-4	-1	161*	-2
Cc1ccc(/C=C/C(=O)Nc2ccc([N+](=O)[O-])cc2)o1	-3	-75	4	75*	nt	0
